Converted amounts (≈) assume the structure as drawn. The source made the active and inactive calls. No cut-off for these calls is given here.
Experiments:
HL-60 = experiment: Growth inhibition of human HL60 cells at 10 uM after 48 hrs by MTT assay relative to control; format: functional; details: HL-60, 48 h, read-out: GI
Outline: (§1)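 Single-concentration primary screen at 10 μM by MTT assay. Cells were NCI-sourced cancer lines grown in appropriate medium at 37 °C, 95% humidity, 5% CO2. Growth inhibition is expressed relative to control.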

Caco-2 = experiment: Growth inhibition of human Caco2 cells at 10 uM after 48 hrs by MTT assay relative to control; format: functional; details: Caco-2, 48 h, read-out: GI; outline: as §1
CDK2/Cyclin O = CDK2/Cyclin O (Homo sapiens, UniProt P22674+P24941); experiment: Inhibition of CDK2/cyclin O (unknown origin) after 30 mins in presence of [33P]-gamma-ATP by filter binding assay; format: protein-complex assay
[1] = target: Receptor tyrosine-protein kinase erbB-3 (Homo sapiens) (UniProt P21860); experiment: Inhibition of partial length wild type human ERBB3 expressed in mammalian expression system at 0.5 uM by KINOMEscan method relative to control
Chain of Receptor tyrosine-protein kinase erbB-3 (Homo sapiens) (P21860 whole entry): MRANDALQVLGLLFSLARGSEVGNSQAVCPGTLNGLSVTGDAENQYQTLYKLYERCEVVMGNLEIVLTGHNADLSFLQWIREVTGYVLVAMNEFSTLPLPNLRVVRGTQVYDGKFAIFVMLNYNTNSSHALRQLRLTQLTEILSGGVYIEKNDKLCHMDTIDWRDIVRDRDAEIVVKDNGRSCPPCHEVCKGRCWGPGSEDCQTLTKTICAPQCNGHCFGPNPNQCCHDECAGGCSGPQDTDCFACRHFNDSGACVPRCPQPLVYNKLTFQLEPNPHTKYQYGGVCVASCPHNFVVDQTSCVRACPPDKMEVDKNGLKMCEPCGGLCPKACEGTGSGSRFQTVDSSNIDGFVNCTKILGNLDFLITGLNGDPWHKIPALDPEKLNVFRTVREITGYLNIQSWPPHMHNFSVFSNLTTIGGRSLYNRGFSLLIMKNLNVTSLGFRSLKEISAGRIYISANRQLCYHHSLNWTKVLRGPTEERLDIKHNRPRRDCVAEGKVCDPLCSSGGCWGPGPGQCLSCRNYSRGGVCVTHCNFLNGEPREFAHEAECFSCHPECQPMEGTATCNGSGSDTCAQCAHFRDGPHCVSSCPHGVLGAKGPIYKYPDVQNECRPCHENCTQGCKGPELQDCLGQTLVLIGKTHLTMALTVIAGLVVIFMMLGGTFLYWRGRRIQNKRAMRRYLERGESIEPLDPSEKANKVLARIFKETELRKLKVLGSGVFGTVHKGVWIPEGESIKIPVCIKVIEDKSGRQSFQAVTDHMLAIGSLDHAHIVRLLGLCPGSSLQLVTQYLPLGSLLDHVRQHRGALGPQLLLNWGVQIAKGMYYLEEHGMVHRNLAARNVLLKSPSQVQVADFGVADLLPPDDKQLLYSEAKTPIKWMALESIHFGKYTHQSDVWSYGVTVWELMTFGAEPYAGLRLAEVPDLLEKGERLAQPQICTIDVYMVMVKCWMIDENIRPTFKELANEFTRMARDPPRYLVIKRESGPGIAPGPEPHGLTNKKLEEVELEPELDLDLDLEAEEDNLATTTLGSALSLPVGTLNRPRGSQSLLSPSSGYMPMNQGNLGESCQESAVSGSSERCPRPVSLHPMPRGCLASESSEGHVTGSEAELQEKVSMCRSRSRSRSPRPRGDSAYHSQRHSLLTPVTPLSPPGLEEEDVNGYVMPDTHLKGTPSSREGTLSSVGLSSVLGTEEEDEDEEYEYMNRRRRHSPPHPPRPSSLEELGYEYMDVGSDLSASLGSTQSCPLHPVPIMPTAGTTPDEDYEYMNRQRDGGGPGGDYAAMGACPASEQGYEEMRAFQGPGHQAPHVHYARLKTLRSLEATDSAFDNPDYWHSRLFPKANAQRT
Outline: (§2)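 Competition binding screen (KINOMEscan) at 0.5 μM; primary binding read out as % of control, lower values indicating stronger interaction.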

[2] = test system: Mast/stem cell growth factor receptor Kit (Homo sapiens), P10721 [A829P]; experiment: Inhibition of partial length human KIT A829P mutant expressed in mammalian expression system at 0.5 uM by KINOMEscan method relative to control; outline: as §2
Chain of Mast/stem cell growth factor receptor Kit (Homo sapiens), P10721 [A829P] (P10721 whole entry A829P): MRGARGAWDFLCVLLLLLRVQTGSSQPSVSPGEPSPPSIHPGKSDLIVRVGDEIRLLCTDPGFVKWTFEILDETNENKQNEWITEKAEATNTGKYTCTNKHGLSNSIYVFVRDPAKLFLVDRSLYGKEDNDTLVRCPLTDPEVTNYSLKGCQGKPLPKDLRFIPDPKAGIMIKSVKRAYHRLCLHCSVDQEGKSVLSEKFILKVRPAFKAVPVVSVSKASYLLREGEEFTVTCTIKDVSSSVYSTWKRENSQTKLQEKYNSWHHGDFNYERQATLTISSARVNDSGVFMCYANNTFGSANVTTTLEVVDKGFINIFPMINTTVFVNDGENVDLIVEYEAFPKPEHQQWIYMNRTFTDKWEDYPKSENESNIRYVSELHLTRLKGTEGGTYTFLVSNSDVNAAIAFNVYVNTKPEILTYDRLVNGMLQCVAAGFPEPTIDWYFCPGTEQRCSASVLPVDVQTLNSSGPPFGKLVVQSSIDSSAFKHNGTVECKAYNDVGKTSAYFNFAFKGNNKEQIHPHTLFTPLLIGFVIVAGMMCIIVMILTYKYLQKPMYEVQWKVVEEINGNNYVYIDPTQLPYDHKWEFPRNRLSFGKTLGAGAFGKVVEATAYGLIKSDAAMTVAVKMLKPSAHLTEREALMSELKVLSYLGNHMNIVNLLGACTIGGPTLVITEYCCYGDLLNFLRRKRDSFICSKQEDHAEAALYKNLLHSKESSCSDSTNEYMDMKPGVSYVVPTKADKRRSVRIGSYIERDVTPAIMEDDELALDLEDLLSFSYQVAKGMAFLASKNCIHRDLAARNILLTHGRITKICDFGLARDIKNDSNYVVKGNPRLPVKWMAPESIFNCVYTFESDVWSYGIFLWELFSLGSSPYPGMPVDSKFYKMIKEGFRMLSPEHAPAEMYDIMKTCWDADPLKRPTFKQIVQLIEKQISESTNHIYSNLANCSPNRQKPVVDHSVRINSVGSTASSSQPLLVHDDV

[3] = target: Voltage-gated inwardly rectifying potassium channel KCNH2 (Homo sapiens, UniProt Q12809); experiment: Inhibition of [3H]-astemizole binding to human ERG expressed in HEK293 cell membranes by scintillation counting method
Chain of Voltage-gated inwardly rectifying potassium channel KCNH2 (Q12809 whole entry): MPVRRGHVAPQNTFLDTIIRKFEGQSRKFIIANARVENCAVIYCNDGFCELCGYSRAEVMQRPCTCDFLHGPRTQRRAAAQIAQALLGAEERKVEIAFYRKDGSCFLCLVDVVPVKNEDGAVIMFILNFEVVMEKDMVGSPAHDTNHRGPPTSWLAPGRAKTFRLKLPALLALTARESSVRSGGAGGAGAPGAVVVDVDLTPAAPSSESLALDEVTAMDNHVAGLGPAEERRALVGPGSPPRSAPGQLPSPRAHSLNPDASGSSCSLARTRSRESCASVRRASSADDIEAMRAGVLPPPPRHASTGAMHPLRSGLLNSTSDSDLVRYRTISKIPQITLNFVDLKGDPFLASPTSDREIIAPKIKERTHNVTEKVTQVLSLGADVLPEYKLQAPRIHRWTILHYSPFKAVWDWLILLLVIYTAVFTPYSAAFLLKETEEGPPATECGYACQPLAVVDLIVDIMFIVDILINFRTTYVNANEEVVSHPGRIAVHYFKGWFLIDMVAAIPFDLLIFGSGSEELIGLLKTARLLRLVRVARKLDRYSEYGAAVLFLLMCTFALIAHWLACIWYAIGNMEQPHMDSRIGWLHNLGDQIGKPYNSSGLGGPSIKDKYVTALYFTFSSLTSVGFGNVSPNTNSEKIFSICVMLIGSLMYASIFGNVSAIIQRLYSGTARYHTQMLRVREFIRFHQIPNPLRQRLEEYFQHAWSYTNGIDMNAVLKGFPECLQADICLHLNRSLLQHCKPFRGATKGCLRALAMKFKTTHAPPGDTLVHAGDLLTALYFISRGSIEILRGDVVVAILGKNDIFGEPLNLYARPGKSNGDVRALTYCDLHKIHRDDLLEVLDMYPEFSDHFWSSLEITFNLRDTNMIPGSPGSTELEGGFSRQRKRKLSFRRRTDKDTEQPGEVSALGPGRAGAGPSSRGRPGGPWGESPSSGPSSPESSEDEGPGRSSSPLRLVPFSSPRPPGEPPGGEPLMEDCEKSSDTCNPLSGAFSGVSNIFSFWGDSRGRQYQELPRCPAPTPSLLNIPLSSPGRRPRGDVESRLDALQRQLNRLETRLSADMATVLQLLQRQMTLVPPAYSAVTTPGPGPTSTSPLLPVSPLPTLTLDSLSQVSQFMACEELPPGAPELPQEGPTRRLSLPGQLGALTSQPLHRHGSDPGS

BT-549 = experiment: Growth inhibition of human BT549 cells after 48 hrs by MTT assay; format: functional; details: BT-549, 48 h
Outline: (§3)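 Cancer cell lines sourced from the National Cancer Institute (USA). Cells kept in appropriate growth medium at 37 °C, 95% humidity, 5% CO2. Antiproliferation read by tetrazolium (MTT) assay. GI50 values were determined only for compounds selected after an initial single-concentration screen.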

T47D = experiment: Growth inhibition of human T47D cells after 48 hrs by MTT assay; format: functional; outline: as §3
NCI-H226 = experiment: Growth inhibition of human NCI-H226 cells after 48 hrs by MTT assay; format: functional; details: NCI-H226, 48 h; outline: as §3
MIA PaCa-2 [4] = experiment: Induction of apoptosis in human MIAPaCa2 cells assessed as PARP cleavage by Western blot method; format: functional, cell-based
Outline: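 Lysate protein quantified against a BSA standard; 70 μg resolved by SDS-PAGE, transferred to PVDF overnight at 4 °C, 30 V; blocked 1 h in 5% nonfat milk/TBST; primary antibodies 2–4 h, HRP anti-mouse secondary 1 h; ECL detection on X-ray film.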

[5] = Thermodynamic equilibrium solubility of compound in SIF at pH 6.8 after 5 hrs by shake flask method; format: physicochemical; details: read-out: Therm_solubility
[6] = n-octanol-PBS distribution co-efficient, log D of compound at pH 7.4 by shake flask method; format: physicochemical
[7] = Chemical stability of compound in hydrochloric acid buffer at pH 1.2 assessed as parent compound remaining at 120 ug/ml after 24 hrs by HPLC method; format: physicochemical; details: read-out: Stability
[8] = Half life in human liver microsomes at 100 uM after 30 mins by LC-MS/MS analysis; format: ADME, microsome
[9] = Intrinsic clearance in human liver microsomes assessed per mg of protein at 100 uM after 30 mins by LC-MS/MS analysis; format: ADME, microsome; details: read-out: CLH
[10] = Intrinsic clearance in dog hepatocytes assessed per million cells at 3 uM after 180 mins by LC-MS/MS analysis; format: ADME, cell-based, Canis lupus familiaris, Hepatocyte; details: read-out: CLH
Outline: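 Intrinsic clearance obtained from substrate disappearance over time, reported per mg protein (microsomes, S9) or per 10^6 cells (hepatocytes).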

[11] = Elimination half life in BALB/c mouse at 10 mg/kg, po by LC-MS/MS analysis; format: ADME, organism-based; details: in vivo, read-out: beta t1/2 (converted)
[12] = Cmax in BALB/c mouse at 10 mg/kg, po by LC-MS/MS analysis; format: ADME, organism-based; set-up: dose 10 mg/kg, route oral; details: in vivo
[13] = AUC (0 to t) in BALB/c mouse at 10 mg/kg, po by LC-MS/MS analysis; format: ADME, organism-based; details: in vivo
[14] = AUC (0 to infinity) in BALB/c mouse at 10 mg/kg, po by LC-MS/MS analysis; format: ADME, organism-based; set-up: dose 10 mg/kg, time infinity, route oral; details: in vivo
[15] = Volume of distribution in BALB/c mouse at 1 mg/kg, iv by LC-MS/MS analysis; format: ADME, organism-based; details: in vivo
[16] = Half life in BALB/c mouse at 10 mg/kg, po by LC-MS/MS analysis; format: ADME, organism-based; details: in vivo
[17] = Tmax in BALB/c mouse at 30 mg/kg, po by LC-MS/MS analysis; format: ADME, organism-based; details: in vivo
[18] = Half life in BALB/c mouse at 30 mg/kg, po by LC-MS/MS analysis; format: ADME, organism-based; details: in vivo
[19] = AUC in BALB/c mouse at 30 mg/kg, po by LC-MS/MS analysis; format: ADME, organism-based; details: in vivo
[20] = Cmax in Sprague-Dawley rat at 10 mg/kg, po by LC-MS/MS analysis; format: ADME, organism-based; set-up: dose 10 mg/kg, route oral; details: in vivo
[21] = Cmax in Sprague-Dawley rat at 30 mg/kg, po by LC-MS/MS analysis; format: ADME, organism-based; set-up: dose 30 mg/kg, route oral; details: in vivo
[22] = Pancreas to plasma partition coefficient, Kp of the compound in BALB/c mouse at 30 mg/kg, po measured at 0.5 hrs; format: ADME, organism-based; details: pancreas and plasma
Liver = experiment: Drug uptake in BALB/c mouse liver at 30 mg/kg, po after 8 hrs; format: ADME, organism-based; details: in vivo
Kidney = experiment: Drug uptake in BALB/c mouse kidney at 30 mg/kg, po after 8 hrs; format: ADME, organism-based; details: in vivo
Mus musculus [23] = experiment: Toxicity in Swiss albino mouse allografted with Swiss mouse EAC assessed as mortality at 70 to 100 mg/kg, po administered for 9 day; format: organism-based; details: in vivo, 216 h
Mus musculus [24] = experiment: Toxicity in CD1 nude mouse xenografted with human MOLT4 cells assessed as mortality at 50 mg/kg, po qd administered on day 10 to 25 post tumor inoculation; format: organism-based; details: in vivo
MIA PaCa-2 [25] = experiment: Antitumor activity against human MIAPaCa2 cells xenografted in CD1 nude mouse assessed as tumor growth inhibition at 25 mg/kg, po qd administered on day 10 to 25 post tumor inoculation; format: functional, organism-based
MOLT-4 = experiment: Antitumor activity against human MOLT4 cells xenografted in CD1 nude mouse assessed as tumor growth inhibition at 25 mg/kg, po qd administered on day 10 to 25 post tumor inoculation; format: functional, organism-based
[26] = Apparent permeability across basolateral to apical side in human Caco2 cells after 90 mins by LC-MS/MS analysis; format: ADME, cell-based; details: Caco-2
Salmonella typhimurium [27] = experiment: Mutagenicity in Salmonella typhimurium TA98 at 50 ug/plate in presence of liver S9 fraction by Ames test; format: toxicity; details: salmonella enterica subsp. enterica serovar typhimurium
Salmonella typhimurium [28] = experiment: Mutagenicity in Salmonella typhimurium TA100 at 50 ug/plate in presence of liver S9 fraction by Ames test; format: toxicity; details: salmonella enterica subsp. enterica serovar typhimurium

Q: Which inhibition of growth at 10 µM (HL-60) does the source give for `CN1CC[C@H](c2c(O)cc(O)c3c(=O)cc(/C=C/c4c(Cl)cccc4Cl)oc23)[C@H](O)C1` here?
A: 90%

Q: What about the inhibition of growth at 10 µM (Caco-2) of the same molecule?
A: 68%

Q: What about the IC50 (CDK2/Cyclin O) of the same molecule?
A: 0.138 µM

Q: What about the inhibition [1] of the same molecule?
A: > 98%

Q: What about the inhibition [2] of the same molecule?
A: > 98%

Q: What about the IC50 [3] of the same molecule?
A: > 50 µM

Q: And the GI50 (BT-549)?
A: 5 µM

Q: And the GI50 (T47D)?
A: 6 µM

Q: What about the GI50 (NCI-H226) of the same molecule?
A: 4 µM

Q: And the Activity (MIA PaCa-2 [4])?
A: Dose-dependent effect

Q: What about the solubility thermodynamic at 5 h [5] of the same molecule?
A: 2.18 µg/mL (≈ 4.72 µM)

Q: And the logD [6]?
A: 1.65

Q: What about the remaining at 24 h, 120 ug/ml [7] of the same molecule?
A: 100%

Q: And the half-life at 100 µM [8]?
A: > 0.5 h

Q: What about the microsomal CLint at 100 µM [9] of the same molecule?
A: < 8.6 µL/min/mg

Q: And the hepatocyte CLint at 3 µM [10]?
A: 12.3 µL/min/1e6 cells

Q: What about the half-life [11] of the same molecule?
A: 4.65 h

Q: And the Cmax [12]?
A: 670 to 1290 nM

Q: What about the AUC(0-t) [13] of the same molecule?
A: 4.5 µM·h

Q: What about the AUC(0-inf) [14] of the same molecule?
A: 4.4 µM·h

Q: What about the Vd [15] of the same molecule?
A: 26.2 L/kg

Q: And the half-life [16]?
A: 3.61 h

Q: And the Tmax [17]?
A: 0.54 h

Q: And the half-life [18]?
A: 3.62 h

Q: What about the AUC [19] of the same molecule?
A: 11.3 µM·h

Q: And the Cmax [20]?
A: 900 nM

Q: What about the Cmax [21] of the same molecule?
A: 3620 nM

Q: And the Kp at 0.5 h [22]?
A: 14.2

Q: And the Drug uptake (Liver)?
A: Active

Q: What about the Drug uptake (Kidney) of the same molecule?
A: Active

Q: What about the Activity (Mus musculus [23]) of the same molecule?
A: Non-Toxic

Q: What about the Activity (Mus musculus [24]) of the same molecule?
A: Non-Toxic

Q: What about the TGI (MIA PaCa-2 [25]) of the same molecule?
A: inactive

Q: What about the TGI (MOLT-4) of the same molecule?
A: inactive

Q: What about the Papp B→A at 1.5 h [26] of the same molecule?
A: 3.9 ×10⁻⁶ cm/s

Q: What about the Activity (Salmonella typhimurium [27]) of the same molecule?
A: Non-Toxic

Q: And the Activity (Salmonella typhimurium [28])?
A: Non-Toxic
